Measurements reported in PMC3139708 (Nature chemical biology, 2011).
“Also recorded” adds a separate entry of the source. Where a SMILES comes first, the peptide text is derived from it. [ ]: non-standard residue; d: D form. βAla = NCCC(=O)O

Experiments:
[1] = target: FKBP(F36V) (Homo sapiens, UniProt P62942, F37V); assay: Fluorescence polarization competition binding against Fl-SLF; conditions: polarization signal; Fl-SLF 1 nM, FKBP(F36V) 100 nM
How it was run: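 Purified FKBP(F36V) and fluorescent Shield-1 analog Fl-SLF were held at fixed concentrations and incubated with a titration of synthetic test peptide. Tracer displacement was read as the decrease in fluorescence polarization.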

[2] = system: YFP-LID; assay: Shield-dependent degradation of YFP-LID in NIH3T3 cells, flow cytometry; assay type: cell-based
How it was run: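 NIH3T3 cells were stably retrovirally transduced with YFP-FKBP(F36V) plus the 19-residue C-terminal peptide, with IRES-HcRed as infection marker. They were plated at 1 × 10⁵ per well and given vehicle or Shield-1 (1 pM–1 μM, or 1 μM for 24 h), then trypsinised. YFP was read by flow cytometry (typically 10,000 events) against untransduced-cell autofluorescence. Error bars are s.d. from at least two experiments.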

[3] = system: YFP-LID; assay: Time course of YFP-LID degradation and recovery in NIH3T3 cells, flow cytometry; assay type: cell-based; conditions: NIH3T3, absence of cycloheximide
How it was run: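 Stably transduced NIH3T3 cells expressing YFP-LID were plated at 1 × 10⁵ cells/well. For degradation, Shield-1 was added and cells were sampled at various times. For recovery, Shield-1 was removed by changing to fresh growth medium containing 5 μM recombinant FKBP(F36V) at set times before analysis. YFP was read by flow cytometry, and the maximum fluorescence was set to 100%.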

[4] = system: YFP-LID fusion proteins in HeLa cells; assay: YFP-LID degradation in transiently transfected HeLa cells; assay type: cell-based; conditions: 24 hours Shield-1
[5] = system: YFP-LID fusion proteins in U2OS cells; assay: YFP-LID degradation in transiently transfected U2OS cells; assay type: cell-based; conditions: 24 hours Shield-1
[6] = system: YFP; assay: Stability of YFP fused directly to the 19-residue peptide or its truncations; assay type: cell-based; conditions: 1 μM Shield-1, 24 h, flow cytometry
How it was run: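 The 19-residue peptide was fused directly to YFP, without FKBP, and stably transduced into NIH3T3 cells by retrovirus. Cells were plated at 1 × 10⁵ per well, treated with vehicle or 1 μM Shield-1 for 24 h, trypsinised and analysed by flow cytometry (typically 10,000 events). Error bars are s.d. from at least two experiments.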

[7] = system: transcription factors fused to LID (Oct4, Klf4, Sox2, Myc, Lin28, Nanog); assay type: cell-based, human; Nanog mouse; conditions: 2 μM Shield-1, 24 h, NIH3T3, immunoblot
How it was run: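 LID was fused to the C-terminus of each of six transcription factors. Each was retrovirally transduced into NIH3T3 cells separately (4 μg/mL polybrene, 4 h, 37 °C; 24–36 h integration) in DMEM with 10% donor bovine serum. Cells got vehicle or 2 μM Shield-1 for 24 h. Lysates were immunoblotted with anti-Oct4, anti-Klf4, anti-HA (Sox2, Myc, Lin28) or anti-Flag (Nanog). α-Tubulin was the loading control; untransduced cells were the reference.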

[8] = system: Oct4-LID; assay: Reprogramming of MEFs; assay type: cell-based, murine embryonic fibroblasts; conditions: 2 μM Shield-1 from day 3 post-infection
How it was run: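 Fibroblasts came from transgenic mice carrying GFP driven by the Oct4 promoter. They were retrovirally transduced with Sox2, Myc, Klf4 and Oct4-LID, with untagged Oct4 as comparison. Vehicle or 2 μM Shield-1 was added on day 3 post-infection, and alkaline phosphatase staining was done on day 14. GFP-positive cells were moved to fresh feeder layer on day 19 and stained with APC anti-SSEA-1 on day 24.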

[9] = system: actin-GFP-LID; assay: Depletion of β-actin-AcGFP-LID in NIH3T3 cells, fluorescence microscopy; assay type: cell-based, human; conditions: 2 μM Shield-1, 24 hours
How it was run: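 NIH3T3 fibroblasts were retrovirally co-transduced (4 μg/mL polybrene, 4 h, 37 °C; then 24–36 h in growth medium) with human β-actin fused to Aequorea coerulescens GFP plus LID, and with β-actin-mCherry to mark microfilaments. Cells were cultured ± Shield-1, and green and red actin filaments were imaged by epifluorescence microscopy with a 40x objective.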

[10] = system: YFP-LID; assay: Simultaneous use of LID and DD systems in NIH3T3 cells: YFP-LID; assay type: cell-based; conditions: various concentrations of Shield-1, 24 h, flow cytometry and microscopy
How it was run: (§1)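 NIH3T3 cells stably co-transduced with YFP-LID and DD-mCherry were plated at 1 × 10⁵ cells/well. They were exposed to a range of Shield-1 concentrations for 24 h, then detached with trypsin-EDTA. YFP and mCherry were read in their respective channels by flow cytometry (typically 10,000 events) and by epifluorescence microscopy.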

[11] = system: DD-mCherry; assay: Simultaneous use of LID and DD systems in NIH3T3 cells: DD-mCherry; assay type: cell-based; conditions: various concentrations of Shield-1, 24 h, flow cytometry and microscopy
How it was run: as §1

[12] = system: YFP-FKBP(F36V)-degron-LPLPLP fusions (CL1, CyclinB, encephalomyocarditis virus degron); assay type: cell-based; conditions: NIH3T3, flow cytometry
[13] = target: FKBP domain; conditions: ref [18],[26]; cited from earlier work
[14] = system: FKBP; conditions: relative to Shield-1; ref [19]; cited from earlier work

Chain of FKBP(F36V) (P62942 whole entry F37V): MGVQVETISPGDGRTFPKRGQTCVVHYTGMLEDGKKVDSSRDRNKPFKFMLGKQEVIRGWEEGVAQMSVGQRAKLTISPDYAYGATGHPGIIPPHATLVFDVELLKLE

**Q.** With CC(C)C[C@H](NC(=O)[C@H](CC(C)C)NC(=O)[C@@H](NC(=O)[C@@H](NC(=O)CNC(=O)[C@H](CCC(=O)O)NC(=O)[C@H](C)NC(=O)[C@@H](NC(=O)[C@H](CCC(=O)O)NC(=O)[C@H](CCC(=O)O)NC(=O)[C@@H](NC(=O)CNC(=O)[C@H](CCCNC(=N)N)NC(=O)[C@@H](NC(=O)CCN)[C@@H](C)O)C(C)C)C(C)C)C(C)C)C(C)C)C(=O)N[C@@H](CCCNC(=N)N)C(=O)N[C@@H](CCCNC(=N)N)C(=O)N[C@@H](CCCNC(=N)N)C(=O)NCC(=O)N[C@@H](CC(N)=O)C(=O)O [19-residue peptide] (H-[βAla]TRGVEEVAEGVVLLRRRGN-OH; N-terminus and C-terminus assumed) as the compound, how does the “displacement of tracer Fl-SLF from FKBP” value [1] read?
**A.** The value was “dose-dependent decrease in polarization signal”.

**Q.** What does the source list for CC[C@H](C(=O)N1CCCC[C@H]1C(=O)O[C@H](CCc1ccc(OC)c(OC)c1)c1cccc(OCCN2CCOCC2)c1)c1cc(OC)c(OC)c(OC)c1 [Shield-1]?
**A.** YFP fluorescence levels in Shield-treated cells above the background autofluorescence ([2]; relative to untransduced NIH3T3 cells, flow cytometry): 10-20%; time for YFP levels to be reduced 50% upon addition of Shield-1 [3]: 45 min; degradation of YFP-LID fusion proteins [4]: could be degraded in transient transfected HeLa and U2OS cells; degradation of YFP-LID fusion proteins [5]: could be degraded in transient transfected HeLa and U2OS cells; effect of Shield-1 on the stability of YFP-19mer [6]: this instability is not affected by Shield-1; also recorded: no effect on the stability of this fusion; degradation of LID-fused transcription factors [7]: all degraded in a Shield-1 dependent manner; reprogramming to iPS cells of cells expressing Oct4-LID in the presence of Shield-1 [8]: unable to undergo reprogramming to iPS cells; GFP fluorescence of β-actin-GFP-LID after Shield-1 [9]: GFP fluorescence was absent; YFP-LID level [10]: dose-dependent depletion of YFP-LID; mCherry (DD-mCherry) level [11]: simultaneous stabilization of mCherry; stability of YFP-FKBP-degron-LPLPLP fusions with Shield-1 [12]: an increase in fluorescence was observed; affinity for the FKBP domain [13]: sub-nanomolar

**Q.** For CCC(CC)NC(=O)N1CCCC[C@H]1C(=O)O[C@H](CCc1ccc(OC)c(OC)c1)c1cccc(OCCN2CCOCC2)c1 [Shield-2], which “destabilization of the LID domain” value ([2]; NIH3T3 cells, compared with Shield-1) is on record?
**A.** The value was “can also destabilize the LID domain although with slightly reduced potency”.

**Q.** What about the “binding potency for FKBP” value [14] of the same compound?
**A.** Its value is “less potent binding ligand for FKBP”.
